# Measured values reported in ChEMBL document CHEMBL1121835, “Synthesis and anxiolytic activity of 6-(substituted-phenyl)-1,2,4-triazolo[4,3-b]pyridazines” (J Med Chem, 1981).
# Calls of active or inactive are those of the source. The rule behind the calls is not given here.
# Assays:
# Rattus norvegicus [1] = assay: Hypotensive activity in saline-loaded spontaneously hypertensive rats following 100 mg/kg p.o. administration.; type: functional; set-up: unit not given beside the values; conditions: route oral
# Procedure, shortened: (§1)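 Male Okamoto SH rats, about 300 g, gavaged with compound suspended in 2% boiled starch, with 0.9% NaCl loading at 25 mL/kg, at 0 h. An identical dose without saline followed at 24 h. Mean arterial pressure was taken by iliac artery puncture under local lidocaine at 28 h. Values are from one to three rats.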
# Rattus norvegicus [2] = assay: Hypotensive activity evaluated as mean arterial blood pressure (MABP) in saline-loaded spontaneously hypertensive rats dosed (per oral) at 25 mg/kg; type: functional; procedure, shortened: as §1
# Rattus norvegicus [3] = assay: In vivo protection against pentylenetetrazole-induced convulsions in the rat.; type: functional
# Procedure, shortened: (§2)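 Rats in groups of 10, food-deprived 24 h, given 4–6 graded doses of compound orally (or ip where noted). PTZ at 23 mg/kg was injected iv into the caudal vein 60 min later. Protection meant no clonic seizure lasting at least 5 s. The number protected was counted and the ED50 estimated.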
# Rattus norvegicus [4] = organism: Rattus norvegicus; assay: Anxiolytic activity for protection against pentylenetetrazole-induced convulsions.; type: functional, organism-based; procedure, shortened: as §2
# [5] = molecular target: T1, GABA-A receptor; anion channel (Rattus norvegicus) (UniProt O09028+P15431+P18506+P18508+P19969+P20236+P23574+P23576+P28471+P28473+P30191+P62813+P63079+P63138+Q91ZM7+Q9ES14); assay: In vitro inhibition of [3H]diazepam binding towards Benzodiazepine receptor at 1 uM; type: protein-complex assay
# [6] = molecular target: GABA-A receptor; anion channel; assay: In vitro for inhibition of [3H]diazepam towards Benzodiazepine receptor from rat; type: protein-complex assay
# Procedure, shortened: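 Rat frontal cortex homogenized in ice-cold 0.32 M sucrose; crude P2 synaptosomal fraction resuspended in 50 mM Tris-HCl pH 7.4. IC50 read graphically from % inhibition vs log concentration plots.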
# [7] = molecular target: T1, GABA-A receptor; anion channel (Rattus norvegicus); assay: In vitro percent inhibition of [3H]diazepam binding to rat GABA-A benzodiazepine receptor at 1 uM; type: protein-complex assay
# Rattus norvegicus [8] = organism: Rattus norvegicus; assay: Anxiolytic activity for protection against pentylenetetrazole-induced convulsions in experiment 2; type: functional; procedure, shortened: as §2
# Rattus norvegicus [9] = organism: Rattus norvegicus; assay: Anxiolytic activity for protection against pentylenetetrazole-induced convulsions in experiment 1; type: functional; procedure, shortened: as §2
# Rattus norvegicus [10] = assay: Compound was evaluated for anxiolytic activity for protection against pentylenetetrazole-induced convulsions; no activity at 50 mg/kg; type: functional, organism-based; set-up: dose 50 mg/kg; procedure, shortened: as §2
# Rattus norvegicus [11] = assay: Hypotensive activity evaluated as mean arterial blood pressure (MABP) in saline-loaded spontaneously hypertensive rats dosed (per oral) at 50 mg/kg; type: functional; procedure, shortened: as §1
# Rattus norvegicus [12] = assay: Hypotensive activity evaluated as mean arterial blood pressure (MABP) in saline-loaded spontaneously hypertensive rats dosed (per oral) at 100 mg/kg; Toxic at 100 mg/Kg; type: functional, organism-based; procedure, shortened: as §1
# Rattus norvegicus [13] = assay: Compound was evaluated for anxiolytic activity for protection against pentylenetetrazole-induced convulsions administered intraperitoneally; type: functional; conditions: ip; procedure, shortened: as §2
# Rattus norvegicus [14] = assay: Compound was evaluated for anxiolytic activity for protection against pentylenetetrazole-induced convulsions administered orally; No activity at 50 mg/Kg; type: functional, organism-based; procedure, shortened: as §2
# Rattus norvegicus [15] = assay: Compound was evaluated for anxiolytic activity for protection against pentylenetetrazole-induced convulsions; No activity at 50 mg/Kg; type: functional, organism-based; procedure, shortened: as §2
# Rattus norvegicus [16] = organism: Rattus norvegicus; assay: Average reduction in blood pressure over control (4 rats) at 2 hr in spontaneous hypertensive rats; type: functional
# Procedure, shortened: (§3)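 Conscious cannulated male Okamoto SH rats, 300–350 g, dosed po with vehicle (2% boiled starch) or compound at 1, 5, 10 and 25 mg/kg. A second po dose was given 20 h later, and pressure was recorded continuously for 4 h. The value is the mean reduction against controls at 2 and 4 h, n = 4.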
# Rattus norvegicus [17] = organism: Rattus norvegicus; assay: Average reduction in blood pressure over control (4 rats) at 4 hr in spontaneous hypertensive rats; type: functional; procedure, shortened: as §3
# [18] = Rattus norvegicus, read-out: ED50
smiles,measurement,setting,value
CCc1nnc2ccc(-c3ccc(C(F)(F)F)cc3)nn12,MABP,Rattus norvegicus [1],129
same,MABP,Rattus norvegicus [2],157
same,ED50,Rattus norvegicus [3],~50 mg/kg
O=[N+]([O-])c1cccc(-c2ccc3nncn3n2)c1,ED50,Rattus norvegicus [3],22 mg/kg
CCc1nnc2ccc(-c3ccc(Cl)cc3)nn12,ED50,Rattus norvegicus [4],inactive
same,MABP,Rattus norvegicus [1],141
Cc1cc2nncn2nc1-c1cccc(C(F)(F)F)c1,inhibition,[5],21%
same,ED50,Rattus norvegicus [3],12.9 mg/kg
Cc1nnc2ccc(-c3cccc(F)c3)nn12,IC50,[6],1200 nM
same,inhibition,[5],47%
same,inhibition,[7],43%
same,ED50,Rattus norvegicus [3],3.1 mg/kg
c1ccc(-c2ccc3nncn3n2)cc1,ED50,Rattus norvegicus [8],4.8 mg/kg
same,ED50,Rattus norvegicus [9]; [18],9 mg/kg
same,inhibition,[5],23%
FC(F)(F)c1cccc(-c2ccc3nnc(C(F)(F)F)n3n2)c1,ED50,Rattus norvegicus [4],inactive
same,inhibition,[5],60%
Cc1cc2nnc(C)n2nc1-c1cccc(C(F)(F)F)c1,MABP,Rattus norvegicus [1],129
same,inhibition,[5],26%
same,ED50,Rattus norvegicus [3],13.8 mg/kg
COc1cccc(-c2ccc3nnc(C)n3n2)c1,IC50,[6],309 nM
same,inhibition,[5],74%
Cc1cc(-c2cccc(C(F)(F)F)c2)nn2cnnc12,MABP,Rattus norvegicus [1],102
same,EC50,Rattus norvegicus [10],Not Active
same,inhibition,[5],< 10%
Clc1cccc(-c2ccc3nncn3n2)c1,IC50,[6],2250 nM
same,inhibition,[5],30%
same,ED50,Rattus norvegicus [3],8.2 mg/kg
Clc1ccccc1-c1ccc2nncn2n1,MABP,Rattus norvegicus [1],127
same,ED50,Rattus norvegicus [3],18 mg/kg
Cc1cc2nnc(C)n2nc1-c1ccc(F)cc1,ED50,Rattus norvegicus [4],inactive
same,inhibition,[5],< 10%
Cc1nnc2ccc(-c3ccc(Cl)c(Cl)c3)nn12,ED50,Rattus norvegicus [4],inactive
Cc1cc(-c2ccc(F)cc2)nn2c(C)nnc12,ED50,Rattus norvegicus [4],inactive
same,MABP,Rattus norvegicus [1],126
same,inhibition,[5],< 10%
Cc1nnc2ccc(-c3ccc(C(F)(F)F)cc3)nn12,MABP,Rattus norvegicus [11],123
same,MABP,Rattus norvegicus [12],Toxic
same,ED50,Rattus norvegicus [13],15 mg/kg
same,ED50,Rattus norvegicus [14],inactive
same,inhibition,[5],17%
same,MABP,Rattus norvegicus [2],157
Cl.NNc1nncc2ccccc12 [HYDRALAZINE HYDROCHLORIDE],MABP,Rattus norvegicus [2],82
Cc1cc2nncn2nc1-c1cccc(C#N)c1,MABP,Rattus norvegicus [1],88
same,MABP,Rattus norvegicus [2],135
same,ED50,Rattus norvegicus [3],34 mg/kg
Cc1cc(-c2cccc(C(F)(F)F)c2)nn2c(C)nnc12,ED50,Rattus norvegicus [15],inactive
same,inhibition,[5],< 10%
c1ccc(Cc2nnc3ccc(-c4ccccc4)nn23)cc1,ED50,Rattus norvegicus [4],inactive
Clc1ccc(-c2ccc3nncn3n2)cc1,ED50,Rattus norvegicus [8],9.8 mg/kg
same,ED50,Rattus norvegicus [9]; [18],5.3 mg/kg
same,MABP,Rattus norvegicus [1],110
same,BP,Rattus norvegicus [16],-15 mmHg
same,inhibition,[5],< 10%
same,MABP,Rattus norvegicus [2],136
same,BP,Rattus norvegicus [17],-17 mmHg
Clc1ccc(-c2ccc3nnc(-c4ccccc4)n3n2)cc1,ED50,Rattus norvegicus [4],inactive
Cc1cc2nncn2nc1-c1cccc(F)c1,ED50,Rattus norvegicus [4],inactive
same,MABP,Rattus norvegicus [1],142
Cc1nnc2ccc(-c3ccc(Cl)cc3)nn12,ED50,Rattus norvegicus [8],10 mg/kg
same,ED50,Rattus norvegicus [9]; [18],9.9 mg/kg
same,inhibition,[5],28%
CC(=O)Nc1cccc(-c2ccc3nnc(C)n3n2)c1,IC50,[6],633 nM
same,EC50,Rattus norvegicus [10],Not Active
same,inhibition,[5],56%
FC(F)(F)c1cccc(-c2ccc3nnc(CCl)n3n2)c1,ED50,Rattus norvegicus [15],inactive
same,IC50,[6],391 nM
same,inhibition,[5],67%
Clc1ccc(-c2ccc3nncn3n2)cc1Cl,ED50,Rattus norvegicus [4],inactive
COc1cccc(-c2ccc3nncn3n2)c1,ED50,Rattus norvegicus [13],50 mg/kg
same,inhibition,[5],34%
same,inhibition,[7],29%
Cc1nnc2ccc(-c3ccc(F)cc3)nn12,IC50,[6],589 nM
same,ED50,Rattus norvegicus [9],2 mg/kg
same,ED50,Rattus norvegicus [9]; [18],3.4 mg/kg
same,inhibition,[5],65%
same,inhibition,[7],64%
Fc1ccc(-c2ccc3nncn3n2)cc1,ED50,Rattus norvegicus [8],2.2 mg/kg
same,ED50,Rattus norvegicus [9]; [18],5 mg/kg
same,MABP,Rattus norvegicus [1],88
same,BP,Rattus norvegicus [16],-26 mmHg
same,inhibition,[5],16%
same,MABP,Rattus norvegicus [2],123
same,BP,Rattus norvegicus [17],-31 mmHg
COCc1nnc2ccc(-c3cccc(C(F)(F)F)c3)nn12,inhibition,[5],23%
same,ED50,Rattus norvegicus [3],6.4 mg/kg
